Hits are enriched below; roughly 1.8% of the tested compounds scored in any of these assays.
hiPSC survival: increases survival of single human iPS cells; hiPSC single-cell survival, ATPlite luminescence; 100% = ROCK inhibitor wells, 0% = DMSO; survival enhancement, % at 20 µM; actives 0.044% (n = 360,000); AID 602274; in the data active = survival enhancement above about 18%;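 also: cells exposed to compounds for 16 hours before the ATP read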
PPC-1+TRAIL kill: kills PPC-1 cancer cells in the presence of TRAIL; PPC-1 cells + TRAIL, ATPLite viability luminescence; cell killing (% activity), % at 4 µM or 5 µM; actives 0.41% (n = 220,000);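 active = cell killing above 50% in the first pass at 4 µM, then a duplicate retest at 5 µM averaging 50% or more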;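 also: plate controls were cells with TRAIL plus DMSO for no effect and medium-only wells lacking cells for full effect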
FLuc inh counter: inhibits firefly luciferase, flagging false hits in luciferase inhibition screens; P08659; ATPLite firefly luciferase biochemical luminescence, 10 min; inhibition, % at 10 µM; actives 1.5% (n = 200,000);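 active = inhibition above about 50% when tested at 10 µM, limit read from the data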
Target sequence (P08659 whole entry, looked up): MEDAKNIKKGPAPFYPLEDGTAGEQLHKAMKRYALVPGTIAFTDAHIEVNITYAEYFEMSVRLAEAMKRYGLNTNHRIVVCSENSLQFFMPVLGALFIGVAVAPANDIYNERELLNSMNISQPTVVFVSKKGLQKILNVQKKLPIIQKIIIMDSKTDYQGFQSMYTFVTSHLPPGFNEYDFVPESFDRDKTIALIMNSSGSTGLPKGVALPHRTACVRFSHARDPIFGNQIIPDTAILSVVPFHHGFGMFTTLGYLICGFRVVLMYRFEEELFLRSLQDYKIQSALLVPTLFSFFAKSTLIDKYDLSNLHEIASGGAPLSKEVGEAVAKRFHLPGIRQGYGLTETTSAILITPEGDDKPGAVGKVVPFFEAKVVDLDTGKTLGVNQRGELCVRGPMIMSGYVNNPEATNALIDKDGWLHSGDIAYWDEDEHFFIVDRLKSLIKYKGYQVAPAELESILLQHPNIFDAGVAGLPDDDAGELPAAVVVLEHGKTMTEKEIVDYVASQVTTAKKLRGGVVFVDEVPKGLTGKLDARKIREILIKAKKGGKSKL
C8 TRAIL sens: caspase-8 TRAIL sensitization | inhibition (viability loss, TRAIL sensitization), % at 10 µM | actives 1% (n = 360,000) | NB7+C8 cells + TRAIL, ATPlite viability luminescence | AID 624354;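 active = compounds causing at least 50% loss of cell viability in the single-dose screen, relative to plate controls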
FLuc stim CS: firefly luciferase counter-screen for stimulation assays; P08659; ATPlite luciferase biochemical, luminescence, 10 min; 0 = ATP-free wells, 1 = DMSO control; activation factor at 10 µM; 200,000 tested, under 10 active;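 active = luciferase activation factor, scaled between plate controls, of at least 2 with compound at 10 µM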
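Assay system – cell-free luciferase reagent · Medium – PBS-based ATP solution · Dosing – test compounds dosed from 2 mM stocks in 100% DMSO · Timing – 10 min, room temperature · Technique – light output (luminescence) · Measure – luminescence gain marking luciferase activators · Controls – No-ATP low control, compound-free enzyme-plus-ATP high control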
beta cell repl: MIN6 beta-cell proliferation induction | actives 0.29% (n = 330,000) | AID 2380 | proliferation, % at 10 µM | MIN6 cells proliferation, ATPlite luminescence, 48 h; cells starved in 0.2% serum; 100% = growth in 10% serum;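 active = compounds whose signal lies at least 3.5 SD above the mean of all wells on their plate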;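 also: 0% = DMSO-treated cells in low-serum medium and 100% = 10% serum control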
Starred values were filed as active, the others as inactive.

How did N/C(=N\OC(=O)c1ccc(Cl)c(Cl)c1)c1cccnc1 do in these assays?
hiPSC survival: 2; PPC-1+TRAIL kill: 15; FLuc inh counter: 46; C8 TRAIL sens: 83*; FLuc stim CS: 0.5; beta cell repl: -2

Results for CC(=O)c1ccc(OCC(=O)N2CCCC2c2ccc3c(c2)OCCCO3)cc1 (centres undefined) ?
hiPSC survival: 2; C8 TRAIL sens: -15; beta cell repl: -4

What do the screens show for `CCCCCCCN(C(=O)CCl)c1cccc(C)c1`?
hiPSC survival: 0; PPC-1+TRAIL kill: 16; FLuc inh counter: -5; C8 TRAIL sens: 95*; FLuc stim CS: 1; beta cell repl: -6

Results for N#Cc1c2ccc(OCC(N)=O)cc2n2ccccc12 ?
hiPSC survival: -1; PPC-1+TRAIL kill: 22; FLuc inh counter: -2; C8 TRAIL sens: -2; FLuc stim CS: 1; beta cell repl: 8.1*

What do the screens show for `Cc1ccc2c(c1)S/C(=C\c1cccc[n+]1C)N2CCO`?
hiPSC survival: 0; C8 TRAIL sens: 10; beta cell repl: -7

What do the screens show for `CCCCCCN1C=CC(=C/C=C(\C#N)C(=O)OCC)C=C1`?
hiPSC survival: 0; PPC-1+TRAIL kill: 2; FLuc inh counter: -7; C8 TRAIL sens: -4; FLuc stim CS: 1.1; beta cell repl: -3

What do the screens show for `CCOC(=O)Cc1csc(NC(=S)NC(=O)c2ccc(Cl)cc2)n1`?
hiPSC survival: -2; PPC-1+TRAIL kill: 18; FLuc inh counter: 59*; C8 TRAIL sens: 51*; FLuc stim CS: 0.4; beta cell repl: -4

How did CCOc1cc(/C=C\[N+](=O)[O-])ccc1OCC(=O)Nc1ccccc1C do in these assays?
hiPSC survival: -3; PPC-1+TRAIL kill: 2; FLuc inh counter: -4; C8 TRAIL sens: 64*; FLuc stim CS: 1; beta cell repl: -3

What do the screens show for `Cc1cc(C(=O)COC(=O)c2n[nH]c(=O)c3ccccc23)c(C)n1C`?
hiPSC survival: 0; C8 TRAIL sens: 17; beta cell repl: -5

How did C#CC(C)OC(=O)Nc1cnccc1C(F)(F)F (centres undefined) do in these assays?
hiPSC survival: 0; PPC-1+TRAIL kill: -8; C8 TRAIL sens: 13; beta cell repl: 1

Results for Cn1c(=O)c2cc(NC(=O)NCCc3cccs3)ccc2n1C/C=C/c1ccccc1 ?
hiPSC survival: 2; C8 TRAIL sens: -8

How did Oc1c(Br)cc(C=Nc2ccc3nc(-c4ccccc4)[nH]c3c2)c(O)c1Br do in these assays?
PPC-1+TRAIL kill: 17; FLuc inh counter: 56*; FLuc stim CS: 0.4; beta cell repl: -3

What do the screens show for `Clc1ccc(-c2cn3cccnc3n2)cc1`?
hiPSC survival: -3; PPC-1+TRAIL kill: 6; FLuc inh counter: 36; C8 TRAIL sens: 17; FLuc stim CS: 0.6; beta cell repl: -3

How did O=C(NCc1ccccn1)C1CCCN(S(=O)(=O)c2cc(Cl)ccc2Cl)C1 (centres undefined) do in these assays?
hiPSC survival: -3; C8 TRAIL sens: 56*

How did O=Cc1s/c(=N\S(=O)(=O)c2ccccc2)n(CCCCl)c1Cl do in these assays?
hiPSC survival: 8; PPC-1+TRAIL kill: 26; FLuc inh counter: -6; C8 TRAIL sens: 61*; FLuc stim CS: 1.1

What do the screens show for `c1ccc(-c2cc(-c3ccccc3)on2)cc1`?
hiPSC survival: -1; PPC-1+TRAIL kill: -3; C8 TRAIL sens: 22; beta cell repl: 0

Results for O=C(CCNS(=O)(=O)c1ccccc1)NNC(=O)c1cccc(Cl)c1 ?
hiPSC survival: 0; C8 TRAIL sens: 4; beta cell repl: 0

What do the screens show for `O=C(c1ccc(Br)c([N+](=O)[O-])c1)N1CCN(Cc2ccccc2)CC1`?
hiPSC survival: -1; C8 TRAIL sens: -4; beta cell repl: -4

What do the screens show for `O=C(CSc1nc2ccccc2c(=O)[nH]1)Nc1ccc(C(=O)O)cc1`?
hiPSC survival: 0; PPC-1+TRAIL kill: 20; FLuc inh counter: 5; C8 TRAIL sens: 2; FLuc stim CS: 0.9; beta cell repl: -1

How did Cc1c(N=Cc2nc3ccccc3n2C)c(=O)n(-c2ccccc2)n1C do in these assays?
hiPSC survival: 0; PPC-1+TRAIL kill: 15; FLuc inh counter: 83*; C8 TRAIL sens: -13; FLuc stim CS: 0.2; beta cell repl: 0

Source: PubChem
